Laboratory results published in the RNAGym collection of RNA variant scans (doi:10.1126/science.aae0568).
Variants at the floor of the assay were thinned out.

B1: tRNA (parent)
chain: GUUCCGUUGGCGUAAUGGUAACGCGUCUCCCUCCUAAGGAGAAGACUGCGGGUUCGAGUCCCGUACGGAACG

Variants of: B1
Test: yeast fitness relative to wild type (ratio to wild type); higher = fitter; tRNA-Arg(CCU), competitive growth, 37 C, YPD
In short: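 Genotype frequency changes were the basis for Darwinian fitness relative to wild type. The frequencies came from 100-nucleotide paired-end sequencing of gene amplicons from the start population and each end population of pooled yeast strains with tRNA-Arg(CCU) gene variants at the native locus. Competition ran in YPD at 37°C for 24 hours in six replicates, genotypes needed ≥ 100 starting reads, and estimates < 0.5 were set to 0.5.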
With GUUCCGUUGGCGAAUUGGUAACGUGUCUCCCUCCUAUGGAGAAGACUGCGGGUUCGAGUCCCGUACCGAACG [U13A A15U C24U A37U G67C] the yeast fitness was 0.591.
With GUUCCGUUGGCGAAAUGGUAACGCGUCUCCCUCCUAAGGUGACGACUGCGGGUUCGAGUCCCGUACGGAACG [U13A A40U A43C] the yeast fitness was 0.693.
In the case of GUUCCGUUGGCGAUAUGGUAAGGCGUCUCCCUCCUAGGGAAAAGACUGCGGGUUCGAGUCCCGUACGGAACG [U13A A14U C22G A37G G41A], the yeast fitness is reported as no more than 0.5.
GUUCCGUUGGCGAUAUGGUAACGCGUCUCCCUCCUAAGGAGAAGACUGAGGGUUCGAGUCCCGUACGGAACG [U13A A14U C49A] showed a yeast fitness of no more than 0.5.
GUUCCGUUGGCGAAAUGGUAACGCGUCUCCCUCCUAAAGAGAAGACUGGCGGUUCGAGUCCCGUACGGAGCG [U13A G38A C49G G50C A70G] showed a yeast fitness of no more than 0.5.
GUUCCGUUGGCGAAAUGGUAACGCGUGUCCCUCCUAAGGAGAAGGCUGCGGGUUCGAGUCCCGAACGGAACG [U13A C27G A45G U64A] gave a yeast fitness of 0.62.
GUUCCGUUGGCGAAAUGGUAACGCGUCUCCCUCCUAAGGAGAAGAUUGCGGGUUCGAGUCCCGUACCGAACG [U13A C46U G67C] showed a yeast fitness of 0.53.
Variant GUUCCGUUGGCGAAAUGGUAACGCGUCUCCCUCCUAAGGAGAAGACUGCGGGUUCGAGUCCCGUACGGAACG [U13A] has a yeast fitness of 0.993.
GUUCCGUUGGCGAAAUGGCUACGCGUCUGCCUGCUAGGGAGAAGACUGUGGGUUCGAGUCCCGUAUGGAACG [U13A U19C A20U C29G C33G A37G C49U C66U] gave a yeast fitness of 0.601.
Work on GUUCCGUUGGCGAAAUGGUAACGCGUCUCCCUGCUAAGGAGAAGACUGCGGGUACGAGACCCGUACAGAACG [U13A C33G U54A U59A G67A] yielded a yeast fitness of 0.504.
With GUUCCGUUGGCGAAAUGGUAGCGCGUCUCCCUCCUAAGGAGAAGACUGCGGGUUCGAGUCCCGUACGGAACG [U13A A21G] the yeast fitness was 1.04.
With GUUCCGUUGGCGAAAUGGUAACGCGUUUCCCUCCUAAGGAGAAGACUGCGGGUUCGAGUCACGUACGGAACG [U13A C27U C61A] the yeast fitness was 0.619.
In the case of GUUCCGUUGGCGAAAUGGUAACGCGUCUCCCUCCUAAGGAGAAGCCUGAGGGUUCGAGUCCCGUUCGGAACG [U13A A45C C49A A65U], the yeast fitness is reported as no more than 0.5.
Work on GUUCCGUUGGCGAGAUGGUAACGCGUCUCCCUCCUAAGGAGAAGACUGCGGGUUCGAGUCCCGUAUGCAACG [U13A A14G C66U G68C] yielded a yeast fitness of no more than 0.5.
With GUUCCGUUGGCGAAAUGGUAACGCGUUUCCCUCCUAAGGAGAAGACUGCGGGUUGGAGUCCCGUACGGAACG [U13A C27U C55G] the yeast fitness was no more than 0.5.
GUUCCGUUGGCGAAAUGGUAACGCGUCCCCCUCCUAAGGAAAAAACUGCGGGUUCGAGUCCCGUACGGAUCG [U13A U28C G41A G44A A70U] gave a yeast fitness of no more than 0.5.
GUUCCGUUGGCGAAAUGGUAACGCGUCUCCAUCCUAAGGAGAAAACUGCGGGUUCGAGUCCCGUGCGGAUCG [U13A C31A G44A A65G A70U] showed a yeast fitness of no more than 0.5.
GUUCCGUUGGCGAAAUGGUAAGGCCUUUCGCUCCUGAGGAGAAGACUGCGGGUUAGAGUCCCGUACGGUACG [U13A C22G G25C C27U C30G A36G C55A A69U] gave a yeast fitness of no more than 0.5.
GUUCCGUUGGCGAAAUGGUAACGCGUCUUCCUCCUAAGGAGAGGACUGCGGGUACGAGCCACGUACGGAACG [U13A C29U A43G U54A U59C C61A] gave a yeast fitness of no more than 0.5.
With GUUCCGUUGGCGAAAUGGUAACGUGUCUCCCUCCUAAGGAGAAGACUGGGGGUUCGAGUCCCGUACGGAACG [U13A C24U C49G] the yeast fitness was no more than 0.5.
In the case of GUUCCGUUGGCGAAAUGGUAACGGAUCUCCCUCCUAAGCCGAAGACUGCGCGUUCGAGUCCCGUACGGUCCG [U13A C24G G25A G39C A40C G51C A69U A70C], the yeast fitness is reported as no more than 0.5.
In the case of GUUCCGUUGGCGAAAUGGUAACGCGUCUCCCUCCUAAGGAGAAGACUGCGGGUUAGAGUGCGGUACGGAACG [U13A C55A C60G C62G], the yeast fitness is reported as no more than 0.5.
Variant GUUCCGUUGGCGAAAUGGUAACGCGGAUCCCUCCUAAGCAGGAGACUGCGCGUUCGAGUCCCGUAUGGUACG [U13A U26G C27A G39C A42G G51C C66U A69U] has a yeast fitness of no more than 0.5.
Variant GUUCCGUUGGCGAACUGGUAACGCGUCUCCCUCCUAAGGAGAAGACUGCGGGUGCGAGUCCCGUAGCGAACG [U13A A15C U54G C66G G67C] has a yeast fitness of no more than 0.5.
For GUUCCGUUGGCGAAAUGGUAACGCGUCUCCCUCCUAAGGAGAAGGCUGCGGGUUCGAGUCCCGUACGGAACG [U13A A45G], the yeast fitness was 0.92.
GUUCCGUUGGCGAAAUGGUAACGCGUUUCCCUCCUAAGGAGAAGACUGCGGGUUCGAGUCCCGUACGGAACG [U13A C27U] gave a yeast fitness of 0.984.
In the case of GUUCCGUUGGCGAAAUGGUAACGCGUCUCCCUCCUAGGGAGAAGACUGCGGGUUCGAGUCCCGUACGGAACG [U13A A37G], the yeast fitness is reported as 0.714.
For GUUCCGUUGGCGAAAUGGUGACGCGUCUCCCUCCUAAGGAGGAGAUUGCGGGUUCGAGUCCCGUACGGAACG [U13A A20G A42G C46U], the yeast fitness was no more than 0.5.
Work on GUUCCGUUGGCGAAGGGGUAACGCGUCUCCCUCCUAAGGAGAAGACUGCGGGUUCGGGUCACGUACGGAACG [U13A A15G U16G A57G C61A] yielded a yeast fitness of no more than 0.5.
GUUCCGUUGGCGACAUGGUAAAGCGUCUCCCUCCUAAGGAGAAGACUGCGGGUUCGAGUCCCGUACGGAACG [U13A A14C C22A] showed a yeast fitness of no more than 0.5.
With GUUCCGUUGGCGAAAUGGUAAUGCGUCUCCCUCCUAAGGAGAAGACUGCGGGUUCGAGUCCCGUACGGAACG [U13A C22U] the yeast fitness was 0.859.
With GUUCCGUUGGCGAAAUGGUAACGCGUCUCCCUCCUAAGGAGAAGACUGCGAGUUCAAGUCCCGUACGGAACG [U13A G51A G56A] the yeast fitness was 0.628.
GUUCCGUUGGCGAAAUGGUAACGCGUCCCCCUCCUAAGGAGAAGACUGCGGGUUCGAGUCCCGUACGGAACG [U13A U28C] gave a yeast fitness of 0.992.
GUUCCGUUGGCGAAAUGGUAACGCGUCUCCCUCCUAAGGAGAAGACUGCGGAUUCGAGUCCCGUACGGAACG [U13A G52A] showed a yeast fitness of 0.643.
GUUCCGUUGGCGAAAUGGUAACGCGUCUCCCUUCUAAGGAGAAGACUGCGGGUUCGAGUCCCGUACGGAACG [U13A C33U] gave a yeast fitness of 0.754.
With GUUCCGUUGGCGAAAUGGUAACGCGUCUCCCUCCUAAGGACAAGACUGCGGAUUCGAGUCCCGUACGGAACG [U13A G41C G52A] the yeast fitness was no more than 0.5.
Work on GUUCCGUUGGCGAAAUGCUCACGUGUCUCUCUCCUAAGGCGAAGACUGCGGGUUCGAGUCCCGUACGCAACG [U13A G18C A20C C24U C30U A40C G68C] yielded a yeast fitness of no more than 0.5.
